From ChEMBL document CHEMBL1649282, “OXA-143, a novel carbapenem-hydrolyzing class D beta-lactamase in Acinetobacter baumannii” (2009)
Values after ≈ are worked out from the molar mass of the structure shown.

Experiments:
Assay type in all cases: functional
[1] = test system: Acinetobacter baumannii; assay: Antimicrobial activity against Acinetobacter baumannii ATCC 19606 by Etest method; conditions: ATCC 19606 = CIP 70.34 = JCM 6841
In short: (§1)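 MICs of β-lactams determined by Etest following the manufacturer's instructions. Reference strains A. baumannii ATCC 19606 and E. coli TOP10 were tested alongside transformants carrying the cloned blaOXA-143: ATCC 19606 with pPH98 and TOP10 with pPH-1. For pPH-1 constructs, TOP10 transformants were selected on 50 μg/ml amoxicillin plus 30 μg/ml kanamycin.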

[2] = test system: Acinetobacter baumannii; assay: Antimicrobial activity against Acinetobacter baumannii ATCC 19606 harboring plasmid PH98 by Etest method; conditions: ATCC 19606 = CIP 70.34 = JCM 6841; in short: as §1
[3] = test system: Escherichia coli; assay: Antimicrobial activity against Escherichia coli TOP10 harboring plasmid PH1 by Etest method; in short: as §1
[4] = test system: Acinetobacter baumannii; assay: Antimicrobial activity against Acinetobacter baumannii […] by Etest method
In short: (§2)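 Etest MICs were read following the manufacturer's instructions. A. baumannii 135040 is a blood-culture clinical isolate from a Brazilian ICU (2004); A. baumannii ATCC 19606 served as the reference strain.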

[5] = test system: Escherichia coli; assay: Antimicrobial activity against Escherichia coli TOP10 by Etest method; in short: as §1
[6] = test system: Acinetobacter baumannii; assay: Antimicrobial activity against Acinetobacter baumannii ATCC 19606 harboring plasmid PH98 by Etest method in presence of 4 ug/ml beta-lactamase inhibitor clavulanic acid; conditions: ATCC 19606 = CIP 70.34 = JCM 6841; in short: as §1
[7] = test system: Escherichia coli; assay: Antimicrobial activity against Escherichia coli TOP10 by Etest method in presence of 4 ug/ml beta-lactamase inhibitor clavulanic acid
In short: (§3)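 Susceptibility was read by Etest, following the manufacturer's instructions. E. coli TOP10 without plasmid served as the reference host strain.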

[8] = test system: Acinetobacter baumannii; assay: Antimicrobial activity against Acinetobacter baumannii […] by Etest method in presence of 4 ug/ml beta-lactamase inhibitor clavulanic acid; in short: as §2
[9] = test system: Acinetobacter baumannii; assay: Antimicrobial activity against Acinetobacter baumannii ATCC 19606 by Etest method in presence of 4 ug/ml beta-lactamase inhibitor clavulanic acid; conditions: ATCC 19606 = CIP 70.34 = JCM 6841; in short: as §2
[10] = test system: Escherichia coli; assay: Antimicrobial activity against Escherichia coli TOP10 harboring plasmid PH1 by Etest method in presence of 4 ug/ml beta-lactamase inhibitor clavulanic acid; in short: as §1
[11] = test system: Acinetobacter baumannii; assay: Antimicrobial activity against Acinetobacter baumannii ATCC 19606 harboring plasmid PH98 by Etest method in presence of 4 ug/ml beta-lactamase inhibitor Tazobactam; conditions: ATCC 19606 = CIP 70.34 = JCM 6841
In short: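 Susceptibility by Etest, run according to the manufacturer's instructions. The recipient strain is A. baumannii ATCC 19606 carrying recombinant plasmid pPH98. The same strain without the plasmid served as the reference. MICs for this strain were also determined by agar dilution following CLSI guidelines.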

[12] = test system: Acinetobacter baumannii; assay: Antimicrobial activity against Acinetobacter baumannii ATCC 19606 by Etest method in presence of 4 ug/ml beta-lactamase inhibitor Tazobactam; conditions: ATCC 19606 = CIP 70.34 = JCM 6841; in short: as §2
[13] = test system: Escherichia coli; assay: Antimicrobial activity against Escherichia coli TOP10 harboring plasmid PH1 by Etest method in presence of 4 ug/ml beta-lactamase inhibitor Tazobactam
In short: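 Susceptibility was read by Etest, following the manufacturer's instructions. The test strain was E. coli TOP10 carrying recombinant plasmid pPH-1, which expresses blaOXA-143 from A. baumannii clinical isolate 135040 at a high level. The gene was introduced by Zero Blunt TOPO cloning, and transformants were selected on 50 μg/ml amoxicillin plus 30 μg/ml kanamycin.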

[14] = test system: Escherichia coli; assay: Antimicrobial activity against Escherichia coli TOP10 by Etest method in presence of 4 ug/ml beta-lactamase inhibitor Tazobactam; in short: as §3
[15] = test system: Acinetobacter baumannii; assay: Antimicrobial activity against Acinetobacter baumannii […] by Etest method in presence of 4 ug/ml beta-lactamase inhibitor Tazobactam; in short: as §2

SMILES: C[C@@H](O)[C@H]1C(=O)N2C(C(=O)O)=C(S[C@@H]3CN[C@H](C(=O)N(C)C)C3)[C@H](C)[C@H]12 [MEROPENEM]
- MIC [1]: 0.19 µg/mL (≈ 0.495 µM)
- MIC [2]: 32 µg/mL (≈ 83.4 µM)
- MIC [3]: 2 µg/mL (≈ 5.22 µM)
- MIC [4]: > 32 µg/mL
- MIC [5]: 0.12 µg/mL (≈ 0.313 µM)

SMILES: CC(C)(O/N=C(\C(=O)N[C@@H]1C(=O)N2C(C(=O)[O-])=C(C[n+]3ccccc3)CS[C@H]12)c1csc(N)n1)C(=O)O [CEFTAZIDIME]
- MIC [1]: 2 µg/mL (≈ 3.66 µM)
- MIC [2]: 2 µg/mL (≈ 3.66 µM)
- MIC [3]: 0.12 µg/mL (≈ 0.22 µM)
- MIC [4]: 256 µg/mL (≈ 468 µM)
- MIC [5]: 0.06 µg/mL (≈ 0.11 µM)

SMILES: CC1(C)S[C@@H]2[C@H](NC(=O)[C@H](C(=O)O)c3ccsc3)C(=O)N2[C@H]1C(=O)O [TICARCILLIN]
- MIC [1]: 4 µg/mL (≈ 10.4 µM)
- MIC [2]: > 256 µg/mL
- MIC [3]: 128 µg/mL (≈ 333 µM)
- MIC [4]: > 256 µg/mL
- MIC [5]: 4 µg/mL (≈ 10.4 µM)

SMILES: CC1(C)S[C@@H]2[C@H](NC(=O)[C@H](N)c3ccc(O)cc3)C(=O)N2[C@H]1C(=O)O [AMOXICILLIN]
- MIC [6]: > 256 µg/mL
- MIC [1]: 32 µg/mL (≈ 87.6 µM)
- MIC [7]: 4 µg/mL
- MIC [8]: > 256 µg/mL
- MIC [2]: > 256 µg/mL
- MIC [9]: 8 µg/mL
- MIC [3]: > 512 µg/mL
- MIC [4]: > 256 µg/mL
- MIC [10]: > 512 µg/mL
- MIC [5]: 4 µg/mL (≈ 10.9 µM)

SMILES: CCN1CCN(C(=O)N[C@@H](C(=O)N[C@@H]2C(=O)N3[C@@H]2SC(C)(C)[C@@H]3C(=O)O)c2ccccc2)C(=O)C1=O [PIPERACILLIN]
- MIC [11]: 8 µg/mL
- MIC [12]: 4 µg/mL
- MIC [13]: 2 µg/mL
- MIC [1]: 4 µg/mL (≈ 7.73 µM)
- MIC [2]: 16 µg/mL (≈ 30.9 µM)
- MIC [3]: 8 µg/mL (≈ 15.5 µM)
- MIC [4]: > 256 µg/mL
- MIC [14]: 0.5 µg/mL
- MIC [15]: > 256 µg/mL
- MIC [5]: 1 µg/mL (≈ 1.93 µM)

SMILES: CO/N=C(\C(=O)N[C@@H]1C(=O)N2C(C(=O)O)=C(COC(C)=O)CS[C@H]12)c1csc(N)n1 [CEFOTAXIME]
- MIC [1]: 8 µg/mL (≈ 17.6 µM)
- MIC [2]: 16 µg/mL (≈ 35.1 µM)
- MIC [3]: 0.12 µg/mL (≈ 0.263 µM)
- MIC [4]: > 256 µg/mL
- MIC [5]: 0.12 µg/mL (≈ 0.263 µM)

SMILES: C[C@@H](O)[C@H]1C(=O)N2C(C(=O)O)=C(SCCNC=N)C[C@H]12 [IMIPENEM ANHYDROUS]
- MIC [1]: 0.19 µg/mL (≈ 0.635 µM)
- MIC [2]: 32 µg/mL (≈ 107 µM)
- MIC [3]: 2 µg/mL (≈ 6.68 µM)
- MIC [4]: > 32 µg/mL

SMILES: CO/N=C(\C(=O)N[C@@H]1C(=O)N2C(C(=O)[O-])=C(C[N+]3(C)CCCC3)CS[C@H]12)c1csc(N)n1 [CEFEPIME]
- MIC [1]: 1 µg/mL (≈ 2.08 µM)
- MIC [2]: 2 µg/mL (≈ 4.16 µM)
- MIC [3]: 0.12 µg/mL (≈ 0.25 µM)
- MIC [4]: 4 µg/mL (≈ 8.32 µM)
